Assays:
[1] = system: Human immunodeficiency virus 1; assay: Antiviral activity against ATV resistant HIV1 harboring protease L23I/E34Q/K43I/M46I/I50L/G51A/L63P/A71V/V82A/T91A mutant infected in human MT4 cells assessed as reduction in p24 Gag protein production after 7 days by chemiluminescent enzyme immunoassay; format: functional, organism-based; details: Human immunodeficiency virus 1, MT4, 168 h
Method in brief: (§1)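 Variants had been selected by passaging HIV-1 NL4-3 in MT-4 cells under increasing PI concentrations (up to 5 μM). Assays were run in duplicate; values are means (± S.D.) of two independent experiments.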

[2] = system: Human immunodeficiency virus 1; assay: Antiviral activity against LPV resistant HIV1 harboring protease L10F/[…]I54V/V82A mutant infected in human MT4 cells assessed as reduction in p24 Gag protein production after 7 days by chemiluminescent enzyme immunoassay; format: functional, organism-based; details: Human immunodeficiency virus 1, MT4, 168 h; method in brief: as §1
[3] = system: Human immunodeficiency virus 1; assay: Resistance index, ratio of EC50 for antiviral activity against LPV resistant HIV1 harboring protease L10F/[…]I54V/V82A mutant infected in human MT4 cells to EC50 for antiviral activity against wild type HIV1 NL4-3 infected in human MT4 cells; format: functional
[4] = system: Human immunodeficiency virus 1; assay: Resistance index, ratio of EC50 for antiviral activity against ATV resistant HIV1 harboring protease L23I/E34Q/K43I/M46I/I50L/G51A/L63P/A71V/V82A/T91A mutant infected in human MT4 cells to EC50 for antiviral activity against wild type HIV1 NL4-3 infected in human MT4 cells; format: functional
[5] = system: Human immunodeficiency virus 1; assay: Antiviral activity against wild type HIV1 NL4-3 infected in human MT4 cells assessed as reduction in p24 Gag protein production after 7 days by chemiluminescent enzyme immunoassay; format: functional, organism-based; details: Human immunodeficiency virus 1, NL4-3, MT4, 168 h
[6] = system: Human immunodeficiency virus 1; assay: Antiviral activity against APV resistant HIV1 harboring protease L10F/M46I/I50V/I85V mutant infected in human MT4 cells assessed as reduction in p24 Gag protein production after 7 days by chemiluminescent enzyme immunoassay; format: functional, organism-based; details: Human immunodeficiency virus 1, MT4, 168 h; method in brief: as §1
[7] = system: Human immunodeficiency virus 1; assay: Resistance index, ratio of EC50 for antiviral activity against APV resistant HIV1 harboring protease L10F/M46I/I50V/I85V mutant infected in human MT4 cells to EC50 for antiviral activity against wild type HIV1 NL4-3 infected in human MT4 cells; format: functional
Protease = Protease (Human immunodeficiency virus 1, UniProt Q9YQ12); assay: Inhibition of wild type HIV-1 NL4-3 protease expressed in Escherichia coli Rosetta (DE3)pLysS using Ac-Thr-Ile-Nle-Nle-Gln-Arg-NH2 as substrate by fluorescence assay
[8] = system: Human immunodeficiency virus 1; assay: Antiviral activity against HIV-1 LAI infected in human MT2 cells; format: functional, organism-based; details: Human immunodeficiency virus 1, LAI

Sequence of Protease (Q9YQ12 whole entry): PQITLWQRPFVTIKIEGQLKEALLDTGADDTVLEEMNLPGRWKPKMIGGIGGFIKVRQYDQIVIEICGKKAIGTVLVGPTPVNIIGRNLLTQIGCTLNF

Compound | EC50 [1] [nM] | EC50 [2] [nM] | Ratio EC50 [3] | Ratio EC50 [4] | EC50 [5] [nM] | EC50 [6] [nM] | Ratio EC50 [7] | Ki (Protease) [nM] | IC50 [8] [nM]
CC(C)CN(C[C@@H](O)[C@H](Cc1ccccc1)NC(=O)O[C@H]1CCOC1)S(=O)(=O)c1ccc(N)cc1 | > 1000 | 190 | 2 | 11 | 87 | > 1000 | >11 | – | –
CC(C)CN(C[C@@H](O)[C@H](Cc1ccccc1)NC(=O)O[C@H]1CO[C@H]2OCC[C@H]21)S(=O)(=O)c1ccc(N)cc1 | 24 | – | – | – | – | – | – | – | –
COc1ccc(S(=O)(=O)N(CC(C)C)C[C@@H](O)[C@H](Cc2ccccc2)NC(=O)O[C@H]2C[C@H]3CO[C@H]4OCC[C@@H]2[C@@H]34)cc1 | – | – | – | – | – | – | – | 0.045 | 31
COc1ccc(S(=O)(=O)N(CC(C)C)C[C@@H](O)[C@H](Cc2ccccc2)NC(=O)O[C@@H]2C[C@@H]3CO[C@@H]4CCC[C@H]2[C@H]34)cc1 | – | – | – | – | – | – | – | 4.55 | > 1000
CC(C)CN(C[C@@H](O)[C@H](Cc1cc(F)cc(F)c1)NC(=O)O[C@H]1CC2CO[C@H]3OCC[C@@H]1[C@@H]23)S(=O)(=O)c1ccc2nc(NC3CC3)sc2c1 (stereo partly specified) | 1.5 | 2 | 2 | 1 | 2 | 0.32 | 0.3 | 0.012 | 0.023
COc1ccc(S(=O)(=O)N(CC(C)C)C[C@@H](O)[C@H](Cc2ccccc2)NC(=O)O[C@H]2C[C@@H]3CO[C@@H]4OC[C@H]2[C@H]34)cc1 | – | – | – | – | – | – | – | 0.05 | 21
CC(C)CN(C[C@@H](O)[C@H](Cc1ccccc1)NC(=O)O[C@H]1CC2CO[C@H]3OCC[C@@H]1[C@@H]23)S(=O)(=O)c1ccc2nc(NC3CC3)sc2c1 (stereo partly specified) | – | – | – | – | – | – | – | 0.01 | 1.4
COc1ccc(S(=O)(=O)N(CC(C)C)C[C@@H](O)[C@H](Cc2ccccc2)NC(=O)O[C@H]2C[C@H]3CCO[C@H]4OC[C@@H]2[C@@H]34)cc1 | – | – | – | – | – | – | – | 0.005 | 29
CC(C)CN(C[C@@H](O)[C@H](Cc1cc(F)cc(F)c1)NC(=O)O[C@@H]1C[C@@H]2CO[C@@H]3OCC[C@H]1[C@H]23)S(=O)(=O)c1ccc2nc(NC3CC3)sc2c1 | 0.6 | 2 | 1 | 0.3 | 1.2 | 0.3 | 0.2 | 0.002 | 0.027
COC[C@@H]1C[C@@H]2[C@H]3[C@H](CO[C@H]3O1)C[C@@H]2OC(=O)N[C@@H](Cc1ccccc1)[C@H](O)CN(CC(C)C)S(=O)(=O)c1ccc(OC)cc1 | – | – | – | – | – | – | – | 0.09 | 248
COc1ccc(S(=O)(=O)N(CC(C)C)C[C@@H](O)[C@H](Cc2ccccc2)NC(=O)O[C@H]2C[C@H]3CO[C@H]4CCC[C@@H]2[C@@H]34)cc1 | – | – | – | – | – | – | – | 0.45 | > 1000
COc1ccc(S(=O)(=O)N(CC(C)C)C[C@@H](O)[C@H](Cc2ccccc2)NC(=O)O[C@H]2C[C@H]3CO[C@H]4O[C@H](C)C[C@@H]2[C@@H]34)cc1 | – | – | – | – | – | – | – | 0.05 | 130
COc1ccc(S(=O)(=O)N(CC(C)C)C[C@@H](O)[C@H](Cc2ccccc2)NC(=O)O[C@@H]2C[C@@H]3CO[C@@H]4OCC[C@H]2[C@H]34)cc1 | – | – | – | – | – | – | – | 0.008 | 9
CC(C)CN(C[C@@H](O)[C@H](Cc1ccccc1)NC(=O)O[C@@H]1C[C@@H]2CO[C@@H]3OCC[C@H]1[C@H]23)S(=O)(=O)c1ccc2nc(NC3CC3)sc2c1 | – | – | – | – | – | – | – | 0.5 | 0.9
COC(=O)N[C@H](C(=O)N[C@@H](Cc1ccccc1)[C@@H](O)CN(Cc1ccc(-c2ccccn2)cc1)NC(=O)[C@@H](NC(=O)OC)C(C)(C)C)C(C)(C)C [ATAZANAVIR] | > 1000 | 29 | 9 | >303 | 3.3 | 70 | 21 | – | –
Cc1cccc(C)c1OCC(=O)N[C@@H](Cc1ccccc1)[C@@H](O)C[C@H](Cc1ccccc1)NC(=O)[C@H](C(C)C)N1CCCNC1=O [LOPINAVIR] | > 1000 | > 1000 | – | – | – | 390 | – | – | –

From ChEMBL document CHEMBL4190391 (J Med Chem, 2018)
